Screening data as filed in PubChem BioAssay.
This is a sample that favours compounds with a hit; in the whole collection about 3.7% have one here.
Kir21 block – inhibitors of mouse Kir2.1 inward-rectifier potassium channel; B-score at 10 µM; 0.85% of 310,000 active; HEK293-Kir2.1, FluxOR thallium flux fluorescence; stronger effect = lower value; Inward rectifier potassium channel 2 (Mus musculus), P35561; AID 1672, 2009;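 active means fluorescence ratio B-score at or below minus 3 SD of library scores, with starting-brightness B-score within 2 SD, cut at about -4.2 in these data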;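 further: channel flux triggered by added potassium and thallium sulfate stimulus; B-score of peak minus minimum fluorescence over baseline after thallium stimulus; more negative B-score means stronger Kir2.1 block with less thallium influx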
KCNQ1 pot – potentiators or activators of KCNQ1 channel, primary screen, cell-based, thallium flux, high-throughput; 0.35% of 310,000 active; CHO-K1 KCNQ1, thallium flux FluxOR fluorescence; stronger effect = higher value; B-score at 10 µM; AID 2648, 2010; Potassium voltage-gated channel subfamily KQT member 1 (Homo sapiens), P51787;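 active means fluorescence ratio B-score, a plate-corrected score, at least three library SD, with initial intensity B-score within 5 SD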
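Material: CHO-K1 cells stably expressing KCNQ1. Medium: assay buffer for compound exposure, DMSO matched across wells. Reagent: K+/Tl+ depolarizing stimulus. Compound dosing: single-concentration screen. Times: 37 °C overnight plating, 90-min dark dye load, 20-min compound pretreatment. Technique: FluxOR Tl+ flux fluorescence.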
KCNK9 block – KCNK9 potassium channel inhibitors, primary screen, HEK293 cells, thallium flux; 1.2% of 310,000 active; FluxOR thallium flux fluorescence; stronger effect = lower value; B-score at 10 µM; AID 488922, 2010;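 active means ratio B-score over 3 SD below the library mean, with starting fluorescence within 5 SD of its mean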;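 further: negative B-score means less thallium flux so channel inhibition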
Target sequence (Q9NPC2 whole entry, looked up): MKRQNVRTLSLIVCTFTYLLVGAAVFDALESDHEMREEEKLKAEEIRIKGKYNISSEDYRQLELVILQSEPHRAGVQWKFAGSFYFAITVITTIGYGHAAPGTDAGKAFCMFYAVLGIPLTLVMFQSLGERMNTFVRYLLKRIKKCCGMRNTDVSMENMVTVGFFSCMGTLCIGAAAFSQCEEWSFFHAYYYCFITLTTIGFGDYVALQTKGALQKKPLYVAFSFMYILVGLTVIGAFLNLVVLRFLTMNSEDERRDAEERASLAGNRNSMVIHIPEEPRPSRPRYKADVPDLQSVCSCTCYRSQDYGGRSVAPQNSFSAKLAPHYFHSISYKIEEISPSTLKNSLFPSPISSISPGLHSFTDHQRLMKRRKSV
hERG rescue – hERG rescue from dofetilide block, primary screen, cell-based, CHO-hERG, FluxOR thallium flux, dofetilide IC70; Voltage-gated inwardly rectifying potassium channel KCNH2 (Homo sapiens), Q12809; dofetilide IC70 present; activation (rescue from dofetilide block), less the hit threshold, % at 10 µM; 0.51% of 310,000 active;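 active means activation above the mean of controls blocked by dofetilide plus 5 SD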;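 further: thallium influx through hERG after potassium depolarization seen as dye fluorescence rise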
KCNK3 inh – human KCNK3 channel inhibitors, primary screen, CHO cells, FluxOR thallium flux, B-score; FluxOR fluorescence; stronger effect = lower value; B-score at 10 µM; 0.84% of 340,000 active; Potassium channel subfamily K member 3 (Homo sapiens), O14649; AID 602410, 2012;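 active means B-score under library mean minus 4 SD, starting fluorescence ratio at most library mean plus 5 SD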;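 further: more negative B-score means stronger inhibition of thallium flux through KCNK3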
KCNQ1 block – inhibitors of human KCNQ1 channel, primary screen, cell-based, thallium flux, high-throughput. 1.3% of 310,000 active. Potassium voltage-gated channel subfamily KQT member 1 (Homo sapiens), P51787. CHO-K1 KCNQ1, FluxOR thallium flux fluorescence; stronger effect = higher value. B-score at 10 µM;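 active means compounds whose thallium flux B-score, printed positive for inhibition, exceeds three library SD while starting fluorescence stays within three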;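 further: channel opened by potassium depolarization with thallium stimulus after 20 min compound exposure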
Each line names hits and unclear results; the compound was inactive in the other large screens.

COc1cc(/C=N/N2C(=O)CSC2=S)cc(Br)c1O	KCNK3 inh -9.4 (no result: Kir21 block, KCNQ1 pot, KCNK9 block, hERG rescue, KCNQ1 block)
CCOC(=O)/C=c1/s/c(=C/c2ccccc2OC)c(=O)n1CC(=O)N1CCOCC1	none (no result: Kir21 block, KCNQ1 pot, KCNK9 block, hERG rescue, KCNQ1 block)
Cc1ccnc(NS(=O)(=O)c2cnc(Cl)c(Br)c2)c1	none
COC(=O)c1ccc(C(=O)NC2CCCc3c2cnn3-c2cc(F)cc(F)c2)nc1 (stereo unspecified)	none
O=C1c2cccc3c(N4CCCCC4)ccc(c23)C(=O)N1c1ccccn1	KCNK9 block -7.6, KCNQ1 block 8
Cc1ccc(Oc2ccc(OCC(=O)NC(CC(C)C)C(=O)O)cc2)cc1 (stereo unspecified)	hERG rescue 4.9
O=C(CSc1ccc(Cl)cc1)N/N=C/c1cccnc1	hERG rescue 8.2
COc1ccccc1C1CC(c2ccco2)=NN1c1ccccc1 (stereo unspecified)	KCNK9 block -7.6
CC(C)c1ccc(OCC(=O)NNC(=S)NC(=O)c2ccco2)c(Br)c1	KCNQ1 pot 47
COc1ccc(OC)c(CCNC(=O)CCc2cn(C)c3ccccc23)c1	Kir21 block -5.6
CSc1ccc2c(c1)C(N1CCN(C)CC1)Cc1ccccc1S2 (stereo unspecified)	Kir21 block -7.91
CC(=O)c1c(C)nc2ccc(Br)cc2c1-c1ccccc1	none
CCOC(=O)N1CCN(CC(O)COc2ccccc2C(C)C)CC1 (stereo unspecified)	none
CSc1ccc(CN(C)C(C)C(=O)NCc2ccccc2)cc1 (stereo unspecified)	Kir21 block -9.7
O=C(/C=C/c1cccc([N+](=O)[O-])c1)NCCSCc1ccc(Cl)cc1Cl	KCNK9 block -14
O=C1N(Cc2ccc(F)cc2)CCN1c1ccc(F)cc1	KCNQ1 pot 19
CC(=O)c1c(OC(=O)c2ccc(C)cc2)c2ccccc2n1C	KCNK9 block -7.2
C(=C\c1nc(N2CCCC2)c2ccccc2n1)/c1ccccc1	KCNK9 block -7.19
COc1ccccc1C1(CC(=O)O)CCOC(C(C)C)C1 (stereo unspecified)	none
COc1ccc(OCC(=O)Nc2ccc(C(=O)Nc3ccccc3C(=O)O)cc2)cc1	none
COc1cc(/C=C/C(=O)O)cc(S(=O)(=O)Nc2ccccc2C(=O)NCc2ccco2)c1OC	none (no result: Kir21 block, KCNQ1 pot, KCNK9 block, hERG rescue, KCNQ1 block)
O=C(c1ccc2nccnc2c1)N1CCN(c2ccccc2)CC1	none
CSc1ccccc1C(=O)Nc1cc2c(cc1C(=O)O)OCCCO2	none
O=C(Nc1ccc(C(F)(F)F)cc1)N1CCN(c2ccnc3cc(Cl)ccc23)CC1	KCNQ1 block 6
O=C(N/N=C/c1cccc(Oc2ccccc2)c1)c1cc[n+]([O-])cc1	none
c1cc(C2CCN(Cc3nc(-c4ccc5c(c4)OCO5)no3)CC2)ccn1	none
CC(C)c1ccc(NC(=O)/C(C#N)=C/c2ccncc2)cc1	KCNQ1 pot 8
O=C(Nc1ccc(S(=O)(=O)N2CCOCC2)cc1)c1cccnc1	none
COc1cc(O)c(C(=O)CC(=O)c2ccncc2)c(OC)c1	none (no result: Kir21 block, KCNQ1 pot, KCNK9 block, hERG rescue, KCNQ1 block)
O=C(Nc1ccnn1C1CCN(Cc2ccc(O)c(Cl)c2)CC1)C1CCCC1	none
COC(=O)c1sc(NC(=O)COc2cccc3ccccc23)nc1C	hERG rescue 9.0
COc1cccc(C(=O)NC(=S)Nc2ccc(Cl)cc2C(=O)O)c1	none
O=C(NCc1cccc(OC(F)(F)F)c1)c1ccc2c(c1)S(=O)(=O)c1cc(Cl)ccc1C2=O	none (no result: Kir21 block, KCNQ1 pot, KCNK9 block, hERG rescue, KCNQ1 block)
O=C(N/N=C/c1cccc(Br)c1)c1ccc(Cn2cc(Br)cn2)o1	KCNK9 block -7.5
COc1ccc(C2C(=O)NN=C2C)cc1 (stereo unspecified)	none (no result: Kir21 block, KCNQ1 pot, KCNK9 block, hERG rescue, KCNQ1 block)
COc1cc(OC)c(OC)cc1CNC(=O)c1cc(=O)c2ccccc2o1	KCNQ1 pot 9
CCOc1ccc(C(=O)NCC(C)NC(=O)c2ccc(OCC)cc2)cc1 (stereo unspecified)	KCNQ1 block 14
O=C(Nc1nnc(S(=O)(=O)N2CCCCC2)s1)c1cccc(Br)c1	none
COCCN1C(=O)C(CC(=O)Nc2ccc(C(C)=O)cc2)SC1=Nc1ccccc1 (stereo unspecified)	none
N#Cc1ccccc1Sc1ccccc1C(=O)Nc1ccc2ccccc2c1	none
COC(=O)c1ccc(CN(c2ccc(C(=O)O)c(O)c2)S(=O)(=O)c2ccc(Cl)c([N+](=O)[O-])c2)cc1	KCNQ1 block 7
COc1ccc(NC(=O)c2ccc(S(=O)(=O)N(C)c3ccccc3)cc2)cn1	none
CC(OC(=O)c1ccc([N+](=O)[O-])s1)C(=O)NC1CCCCC1C (stereo unspecified)	none (no result: Kir21 block, KCNQ1 pot, KCNK9 block, hERG rescue, KCNQ1 block)
CC(=O)c1cccc(S(=O)(=O)Nc2ccc3nc(C)sc3c2)c1	none
COc1ccc(CCNC(=O)c2cc(S(=O)(=O)N3CCOCC3)cn2C)cc1OC	none
CCN(CC)S(=O)(=O)c1ccc(N(C)C)c(NC(=O)C2CCCC2)c1	none
Cc1ccccc1OCc1nc2ccccc2c(=O)n1/N=C/c1c[nH]c2ccccc12	none
Cc1ccc(-c2ccc([C@H]3[C@H]4C=CC[C@@H](C)[C@@H]4C(=O)N3Cc3ccccc3)c(F)c2)cc1	none
Cc1ccc(Nc2nc(-c3cccnc3)nc3ccccc23)cc1	none
O=C(Nc1ccc(Oc2ccc(NC(=O)Nc3ccc([N+](=O)[O-])cc3)cc2)cc1)Nc1ccc([N+](=O)[O-])cc1	KCNQ1 block 8
CCN(CC)CCCN=Cc1c(O)n(Cc2ccccc2)c(=O)c2ccccc12	none
CC[C@H](C)/C=C/C1=CC2=C(Cl)C(=O)[C@@]3(C)OC(=O)C(C(=O)[C@H](C)[C@@H](C)O)=C3C2=CO1	KCNQ1 block 6
Cc1ccc(S(=O)(=O)N(C)C)cc1NC(=O)COC(=O)CN1C(=O)c2ccccc2C1=O	none (no result: Kir21 block, KCNQ1 pot, KCNK9 block, hERG rescue, KCNQ1 block)
O=c1c2ccccc2sn1-c1ccccc1	hERG rescue 6.5
CC1C/C(=C/c2cccs2)C(=O)/C(=C/c2cccs2)C1 (stereo unspecified)	KCNK9 block -7.4
CCOC(=O)C(=CNc1cccnc1Oc1ccc(C)c2c1CCC2)C(=O)OCC	KCNK9 block -7.16
CNc1nc(-c2ccccc2)[n+](-c2ccc(C)cc2)s1	none
C/C=C/C=C/[C@H]1Cc2cc(O)cc(O)c2O1	Kir21 block -4.27 (no result: KCNK3 inh)
C[C@H](CO)N1C[C@H](C)[C@@H](CN(C)Cc2ccncc2)Oc2c(NC(=O)Cc3ccccc3)cccc2C1=O	KCNK3 inh -11 (no result: Kir21 block, KCNQ1 pot, KCNK9 block, hERG rescue, KCNQ1 block)
COc1ccc([C@H]2CC(=O)C=C(c3cc(C=O)ccc3OC)C2)cc1	none (no result: Kir21 block, KCNQ1 pot, KCNK9 block, hERG rescue, KCNQ1 block)
CN(c1cccc(NC(=O)CN(c2cccc(Cl)c2)S(=O)(=O)c2ccc(Cl)cc2)c1)S(C)(=O)=O	KCNK9 block -7.3
